From ChEMBL document CHEMBL4402547, “Synthesis and Pharmacological Characterization of Conformationally Restricted Retigabine Analogues as Novel Neuronal Kv7 Channel Activators” (J Med Chem, 2020) come the findings set out here.

As usually defined, the logP is the decadic logarithm of the partition coefficient of the neutral form, usually between octanol and water. Usually EC50 stands for the midpoint of the concentration-response curve.

Data set [1] has as its target T1, Potassium voltage-gated channel subfamily KQT member 1 (Homo sapiens, UniProt P51787).
T1 sequence (P51787 whole entry): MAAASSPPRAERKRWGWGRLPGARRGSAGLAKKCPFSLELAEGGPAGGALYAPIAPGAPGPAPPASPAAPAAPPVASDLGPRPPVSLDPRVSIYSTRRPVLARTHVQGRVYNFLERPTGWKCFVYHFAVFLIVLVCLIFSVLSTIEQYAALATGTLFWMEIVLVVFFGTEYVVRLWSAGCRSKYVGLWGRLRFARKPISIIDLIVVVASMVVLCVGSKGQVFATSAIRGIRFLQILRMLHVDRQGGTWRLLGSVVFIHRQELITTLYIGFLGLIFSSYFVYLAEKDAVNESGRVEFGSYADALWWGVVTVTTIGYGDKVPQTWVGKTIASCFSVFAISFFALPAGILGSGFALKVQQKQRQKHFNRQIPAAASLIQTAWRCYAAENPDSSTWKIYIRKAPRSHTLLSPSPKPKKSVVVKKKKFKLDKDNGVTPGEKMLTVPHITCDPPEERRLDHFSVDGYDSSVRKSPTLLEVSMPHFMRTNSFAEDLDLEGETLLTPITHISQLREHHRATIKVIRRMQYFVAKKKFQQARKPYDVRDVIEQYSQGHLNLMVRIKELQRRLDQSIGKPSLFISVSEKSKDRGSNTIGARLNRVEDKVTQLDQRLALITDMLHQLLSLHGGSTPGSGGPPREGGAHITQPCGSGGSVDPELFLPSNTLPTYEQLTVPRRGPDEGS
The data set can be described thus: Activation of human Kv7.1 expressed in CHO cells assessed as channel current amplitude at 10 uM measured at holding potential of +20 mV and -40 mV by whole cell patch clamp electrophysiology assay. The class given is cell-based.

Data set [2] in a line: Lipophilicity, log P of the compound. Format: physicochemical. As to conditions: octanol/water; call rule not given here.
The target of data set [3] is Voltage-gated potassium channel, KQT; KCNQ2(Kv7.2)/KCNQ3(Kv7.3) (Homo sapiens) (UniProt O43526+O43525). Kind of data set: Activation of human Kv7.2/Kv7.3 expressed in CHO cells assessed as increase in channel current amplitude by whole cell patch clamp electrophysiology assay. Format: cell-based. In outline:
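Human Kv7.2 plus Kv7.3 cDNAs co-transfected into CHO cells; whole-cell patch clamp at 20–22°C, extracellular solution pH 7.4. Drug applied at 0.01–10 μM to test concentration-dependent current increase.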
(In general: In patch-clamp work, channel activity is measured electrically.)

Data set [4] in a line: Photostability of compound in pH 7.4 buffer assessed as metabolite with phenazinium-dimer formation incubated for 6 hrs under visible light irradiation by HPLC/MS/MS analysis.
The nature of data set [5]: Photostability of compound in pH 7.4 buffer assessed as formation of ethyl (2,4-bis((4-fluorobenzyl)amino)phenyl)carbamate by measuring retention time of metabolite incubated for 6 hrs under visible light irradiation by HPLC/MS analysis.
A short description of data set [6]: Photostability of compound in pH 7.4 buffer assessed as compound degradation at 100 ug/ml incubated for 6 hrs under artificial daylight D65 lamp-irradiation by HPLC analysis relative to control. In outline:
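Compound from DMSO stock diluted in pH 7.4 buffer to final 1 mM, 10 μM or 1 μM in 1 cm quartz cells, held at 37°C under UV lamp (365 and 264 nm) or artificial daylight D65 lamp; dark controls in foil at 37°C. Aliquots taken at set intervals; loss of parent by HPLC (C18, TFA water/acetonitrile gradient, 254 nm).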

The next data set deals with UGT (phase 2 metabolism) (Homo sapiens, UniProt O60656+O75310+O75795+P06133+P0DTE4+P0DTE5+P16662+P19224+P22309+P22310+P35503+P35504+P36537+P54855+Q6UWM9+Q9BY64+Q9HAW7+Q9HAW8+Q9HAW9). The data set can be described thus: Drug metabolism in human liver S9 fractions assessed as assessed as UGT-mediated phase 2 metabolism at 1 mM preincubated for 5 mins followed by NADPH addition and measured after 60 mins by RP-UHPLC-DAD analysis relative to control. Particulars: read-out: Drug metabolism. The class given is ADME, subcellular. The gist of the method:
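Compound (2 μL of 1 mM stock) in 100 mM phosphate buffer pH 7.4 with pooled human liver S9, preincubated 5 min, then NADPH added, 37°C for 60 min. For UGT: 5 mM UDPGA, alamethicin, 1 mM MgCl added; for NAT: 2 mM DTT, sulfamethazine, 4.5 mM acetyl DL-carnitine, 0.1 U/mL carnitine acetyltransferase. Stopped with ice-cold methanol; RP-UHPLC-DAD; % turnover = 100 − (60 min/0 min concentration × 100).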

Data set [7] deals with T2, Potassium voltage-gated channel subfamily KQT member 3 (Homo sapiens, UniProt O43525).
T2 sequence (O43525 whole entry): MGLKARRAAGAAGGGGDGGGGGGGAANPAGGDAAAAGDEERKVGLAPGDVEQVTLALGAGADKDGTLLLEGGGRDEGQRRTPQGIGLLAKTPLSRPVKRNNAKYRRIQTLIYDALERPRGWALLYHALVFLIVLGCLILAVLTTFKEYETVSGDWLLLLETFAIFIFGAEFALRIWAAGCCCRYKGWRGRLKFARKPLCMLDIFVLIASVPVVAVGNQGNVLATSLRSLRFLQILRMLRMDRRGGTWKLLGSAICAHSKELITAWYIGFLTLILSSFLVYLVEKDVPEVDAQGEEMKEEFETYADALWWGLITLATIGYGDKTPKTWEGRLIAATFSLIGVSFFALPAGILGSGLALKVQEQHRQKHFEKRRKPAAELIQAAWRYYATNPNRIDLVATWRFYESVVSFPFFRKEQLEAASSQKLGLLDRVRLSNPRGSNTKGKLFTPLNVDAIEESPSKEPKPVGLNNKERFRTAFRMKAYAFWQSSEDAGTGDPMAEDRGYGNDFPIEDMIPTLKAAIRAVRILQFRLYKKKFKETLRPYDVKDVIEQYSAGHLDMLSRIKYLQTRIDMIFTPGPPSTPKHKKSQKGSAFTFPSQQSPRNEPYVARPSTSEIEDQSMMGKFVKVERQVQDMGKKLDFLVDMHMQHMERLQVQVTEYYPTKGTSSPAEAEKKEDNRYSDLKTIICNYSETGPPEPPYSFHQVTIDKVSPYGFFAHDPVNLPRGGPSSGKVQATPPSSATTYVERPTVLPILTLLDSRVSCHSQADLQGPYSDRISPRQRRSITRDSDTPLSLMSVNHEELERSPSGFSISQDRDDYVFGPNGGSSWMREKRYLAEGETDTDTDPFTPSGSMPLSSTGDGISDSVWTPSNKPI
Kind of data set: Activation of human Kv7.3 expressed in CHO cells assessed as increase in channel current amplitude by whole cell patch clamp electrophysiology assay. The class given is cell-based.

Data set [8] has as its target Potassium voltage-gated channel subfamily KQT member 2 (Homo sapiens, UniProt O43526). Kind of data set: Activation of human Kv7.2 expressed in CHO cells assessed as increase in channel current amplitude by whole cell patch clamp electrophysiology assay. The class given is cell-based.

Molecules are shown by their SMILES.

Chain of Potassium voltage-gated channel subfamily KQT member 2 (O43526 whole entry): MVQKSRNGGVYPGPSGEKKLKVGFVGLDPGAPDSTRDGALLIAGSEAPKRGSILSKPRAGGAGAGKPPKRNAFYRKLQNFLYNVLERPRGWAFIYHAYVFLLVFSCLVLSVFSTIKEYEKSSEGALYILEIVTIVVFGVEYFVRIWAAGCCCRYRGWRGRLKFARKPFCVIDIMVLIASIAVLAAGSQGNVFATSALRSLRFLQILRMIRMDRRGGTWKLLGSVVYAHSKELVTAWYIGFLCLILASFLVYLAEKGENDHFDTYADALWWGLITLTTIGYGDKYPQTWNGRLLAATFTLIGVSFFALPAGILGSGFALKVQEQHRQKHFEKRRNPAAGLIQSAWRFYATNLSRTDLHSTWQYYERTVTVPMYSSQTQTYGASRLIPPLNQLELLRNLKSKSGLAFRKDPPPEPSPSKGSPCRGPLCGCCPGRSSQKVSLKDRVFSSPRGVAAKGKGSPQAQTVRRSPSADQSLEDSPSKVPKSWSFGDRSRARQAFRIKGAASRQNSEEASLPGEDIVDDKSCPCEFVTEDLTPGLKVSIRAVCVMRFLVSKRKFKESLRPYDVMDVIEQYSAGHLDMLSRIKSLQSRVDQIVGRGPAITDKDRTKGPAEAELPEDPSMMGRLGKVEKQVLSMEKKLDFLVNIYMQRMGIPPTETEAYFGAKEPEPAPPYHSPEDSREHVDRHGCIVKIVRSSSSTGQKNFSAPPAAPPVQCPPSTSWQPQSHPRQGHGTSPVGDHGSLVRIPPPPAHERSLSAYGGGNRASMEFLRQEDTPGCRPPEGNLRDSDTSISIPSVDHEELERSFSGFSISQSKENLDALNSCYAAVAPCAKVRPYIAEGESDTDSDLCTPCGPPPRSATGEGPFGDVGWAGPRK

With `CCCCCCC(=O)Nc1ccc2c(ccn2Cc2ccc(C(F)(F)F)cc2)c1`, the Activity result is “Not Active” in data set [1] and “Dose-dependent effect” in data set [3]. Moreover, the logP in [2] is 6.83.
In the case of `CCOC(=O)Nc1ccc(NCc2ccc(F)cc2)cc1N` [EZOGABINE], in data set [4], the Drug metabolism entry was “Metabolite detected”. Moreover, in data set [1], the Activity result is given as “Not Active”. Further, the Retention time in data set [5] worked out at 14.4 min. Besides, in data set [6], the Drug degradation came to 47.3%. Also, on UGT (phase 2 metabolism), the metabolised at 1 h, 1000 µM turned out to be 11.4%.
For `CC(C)(C)CC(=O)Nc1ccc2c(ccn2Cc2ccc(C(F)(F)F)cc2)c1`, the EC50 was 920 nM in data set [7] and 630 nM in data set [8]. On UGT (phase 2 metabolism), the metabolised at 1 h, 1000 µM stood at 7.42%. The logP in data set [2] turned out to be 5.58. In data set [3], the Activity entry is “Dose-dependent effect”.
